Reference: PMC8849394 (Science Advances, 2022)
Ends that are not written are not given here. * marks the point of attachment. FITC = O=C1OC2(c3ccc(O)cc3Oc3cc(O)ccc32)c2ccc(NC(=S)*)cc21

Assays:
mouse SCLC cells (RP-1) = test: MTT cell viability, mouse SCLC cells RP-1; format: cell-based; details: RP-1, MTT, n = 3
Method in brief: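 Murine SCLC cells derived from Rb1/Trp53-mutant mouse lung tumors are grown in RPMI1640 with 10% bovine growth serum. Cells are seeded at 1×10^4 per well and treated with bromodomain- or HAT-domain-targeting test compounds. Over 0 to 4 or 6 days, MTT (0.5 mg/ml final) is added for 4 h at 37°C and OD is read at 590 nm, minus a vehicle blank. Triplicates; n = 3.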

[1] = system: human NSCLC (lung adenocarcinoma) cell lines; test: MTT cell viability / short-term proliferation, human NSCLC lines; format: cell-based; details: for growth of NSCLC cells under BRD/HAT inhibitors: MTT
human SCLC cell lines [2] = test: MTT cell viability / short-term proliferation, human SCLC lines; format: cell-based
[3] = system: human NSCLC (lung adenocarcinoma) cell lines; test: Soft agar colony formation, human NSCLC lines; format: cell-based; details: 2 μM in DMSO; H1650 (fig. S8A); n = 3
[4] = system: interaction between CREB1 and the KIX domain of CREBBP; details: cited from earlier work
human SCLC cell lines [5] = test: Soft agar colony formation, human SCLC lines; format: cell-based; details: 2 μM in DMSO; H69, H209, H524; n = 3
[6] = system: interaction between CREB1 and the KIX domain of EP300; details: cited from earlier work
[7] = target: FITC-labeled MYB peptide (MYB25); test: fluorescence polarisation
[8] = target: rhodamine-labeled MLL peptide (MLL25); test: fluorescence polarisation
H209 SCLC cells = test: RNA sequencing, GSEA and KEGG analysis, H209 cells; format: cell-based, human
Method in brief: (§1)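 SCLC cells express M/M or M/M-5A peptide under a doxycycline-inducible promoter. mRNA is oligo(dT)-purified from 500 ng total RNA, and 100-bp single-end reads are sequenced on an Illumina NextSeq2000. Differential expression signatures come from comparing TPM between experimental and control groups. GSEA is run on the signature using Molecular Signatures Database v7.4 gene sets.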

H524 SCLC cells = test: RNA sequencing, GSEA and KEGG analysis, H524 cells; format: cell-based, human; details: H524, M/M vs M/M-5A
Method in brief: as §1

EP300 = test: Anti-FLAG immunoprecipitation/immunoblot for EP300 in H524 cell extracts; format: cell-based, human; details: FLAG-tagged M/M, IP relative to input, n = 3
Method in brief: (§2)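 H524 cells express FLAG-tagged M/M fusion peptide from a doxycycline-inducible promoter. Cells are lysed in RIPA (pH 8.0, with protease inhibitors). Lysates are immunoprecipitated with anti-FLAG or control IgG overnight at 4°C, then protein A/G agarose is added for 4 h at 4°C. Eluates are immunoblotted for FLAG, EP300 and CREBBP. IP band intensity is expressed relative to 5% input; n = 3; unpaired t test.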

CREBBP = test: Anti-FLAG immunoprecipitation/immunoblot for CREBBP in H524 cell extracts; format: cell-based, human; details: FLAG-tagged M/M, IP relative to input, n = 3
Method in brief: as §2

[9] = target: purified KIX domain of CREBBP (Mus musculus, UniProt P45481); test: FP assay, direct binding of fluorophore-labeled peptides to CREBBP KIX
Method in brief: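 CREBBP KIX domain (87 residues, 585-672) was expressed from pMAL-c5E in E. coli Rosetta (DE3) and purified by affinity then anion-exchange chromatography. FP probes were N-terminally FITC-labelled MYB peptide and rhodamine-labelled MLL peptide, each at 0.5 µM, in 50 mM Hepes (pH 7.5) with 50 mM NaCl. Plates were incubated 30 min in the dark at room temperature, then read for polarization.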

A627D EP300 KIX = A627D EP300 KIX (human, UniProt Q09472 565-652, A627D); test: fluorescence polarisation
EP300 KIX domain = EP300 KIX domain (human, UniProt Q09472 565-652); test: fluorescence polarisation
EP300 KIX domain, sequence (Q09472 565-652): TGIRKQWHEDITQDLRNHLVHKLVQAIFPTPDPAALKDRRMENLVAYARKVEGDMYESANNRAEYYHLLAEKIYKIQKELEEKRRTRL

A627D EP300 KIX, sequence (Q09472 565-652 A627D): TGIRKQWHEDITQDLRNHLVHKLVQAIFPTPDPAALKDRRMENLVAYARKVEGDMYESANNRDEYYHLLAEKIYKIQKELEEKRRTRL
purified KIX domain of CREBBP, sequence (P45481 585-672): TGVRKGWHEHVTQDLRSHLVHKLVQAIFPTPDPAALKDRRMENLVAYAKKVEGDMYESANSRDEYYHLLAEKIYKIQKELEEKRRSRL

## CC1=NN(c2ccc(C(=O)O)cc2)C(=O)/C1=C\c1ccc(-c2cc(C)c(C)cc2[N+](=O)[O-])o1 [C646]
Mouse SCLC cells (RP-1)
  growth of mouse SCLC cells: did not have any significant effect on the growth
[1]; n = 3
  growth of NSCLC cells under BRD/HAT inhibitors: dose-dependent effects on NSCLC lines
Human SCLC cell lines [2]; MTT, n = 3
  growth of human SCLC cells under BRD/HAT inhibitors: either insignificant or modest

## CCC(=O)N1CCOc2c(cc(-c3ccc(OC)c(OC)c3)cc2OC[C@H]2CCCN(C)C2)C1 [I-CBP112]
Mouse SCLC cells (RP-1)
  growth of mouse SCLC cells: did not have any significant effect on the growth
[1]; n = 3
  growth of NSCLC cells under BRD/HAT inhibitors: dose-dependent effects on NSCLC lines
Human SCLC cell lines [2]; MTT, n = 3
  growth of human SCLC cells under BRD/HAT inhibitors: either insignificant or modest

## O=C(Nc1ccc(Cl)cc1)c1cc2ccccc2cc1OP(=O)(O)O [KG-501, 2-naphthol-AS-E-phosphate]
[3]
  soft agar colony formation of NSCLC lines, KG-501: did not have a significant effect on NSCLC cell lines
[4]
  inhibition of CREB1-CREBBP KIX interaction: shown to inhibit the interaction between CREB1 and the KIX domains of EP300 and CREBBP
Human SCLC cell lines [5]
  soft agar colony formation of SCLC lines, KG-501: inhibited the short-term growth of SCLC lines in culture and colony formation in soft agar
[1]; in culture
  short-term growth of NSCLC lines, KG-501: did not have a significant effect on NSCLC cell lines
[6]
  inhibition of CREB1-EP300 KIX interaction: shown to inhibit the interaction between CREB1 and the KIX domains of EP300 and CREBBP
Human SCLC cell lines [2]; in culture
  short-term growth of SCLC lines, KG-501: inhibited the short-term growth of SCLC lines in culture

## COc1ccc(CCc2nc3cc(-c4c(C)noc4C)ccc3n2C[C@H](C)N2CCOCC2)cc1Cl [SGC-CBP30]
Mouse SCLC cells (RP-1)
  growth of mouse SCLC cells: did not have any significant effect on the growth
[1]; n = 3
  growth of NSCLC cells under BRD/HAT inhibitors: dose-dependent effects on NSCLC lines
Human SCLC cell lines [2]; MTT, n = 3
  growth of human SCLC cells under BRD/HAT inhibitors: either insignificant or modest

## CREBBP KIX domain (from UniProt Q92793 585-672) (domain or fragment)
[7]
  Kd: 22 µM
[8]
  Kd: 94 µM

## D647A CREBBP KIX domain (from UniProt Q92793 585-672) (domain or fragment)
[7]
  Kd: 6.7 µM

## H-SDDGNILPSDIMDFVLKNTPSMQALGESGGDEDPEKEKRIKELELLLMSTENELKGQQAL-OH [M/M]
H209 SCLC cells; H209, M/M vs M/M-5A
  gene set enrichment (GSEA), TF target genes: significantly enriched in the gene sets related to MYB, ATF4, CREB1, and CREBP1/JUN targets
H209 SCLC cells; M/M-expressing H209 vs M/M-5A
  KEGG pathway small cell lung cancer: down-regulated in M/M-expressing H209 cells
H524 SCLC cells
  gene set enrichment (GSEA), TF target genes: significantly enriched in the gene sets related to MYB, ATF4, CREB1, and CREBP1/JUN targets
EP300
  binding to EP300 in cells: confirmed the binding of M/M to both EP300 and CREBBP
  preference EP300 over CREBBP in cells: bound preferentially to EP300 than to CREBBP
CREBBP
  binding to CREBBP in cells: confirmed the binding of M/M to both EP300 and CREBBP
[1]; doxycycline-inducible lentiviral expression of peptide, n = 3
  growth of lung adenocarcinoma cells, MTT: did not detectably affect the growth of lung adenocarcinoma cell lines
Human SCLC cell lines [2]; doxycycline-inducible lentiviral expression of peptide, MTT, n = 3
  short-term proliferation of SCLC cells: inhibited the short-term proliferation

## SDDGNILPSDIMDFVLKNTPSMQAL [MLL25]
[9]
  Kd: 94 ± 11 µM

## {FITC}-KEKRIKELELLLMSTENELKGQQAL [FITC-labeled MYB peptide (MYB25)]
A627D EP300 KIX
  Kd: 23 ± 6.2 µM
EP300 KIX domain
  Kd: 3.8 ± 0.2 µM

## SDDGNILPSDIMDFVLKNTPSMQAL (also: rhodamine label) [rhodamine-labeled MLL peptide (MLL25)]
A627D EP300 KIX
  Kd: 80 ± 8.5 µM
EP300 KIX domain
  Kd: 40 ± 14 µM
